Test results taken from ChEMBL document CHEMBL2057172, “Investigation of 7-benzylidenenaltrexone derivatives as resistance reverser for chloroquine-resistant Plasmodium chabaudi” (Bioorg Med Chem Lett, 2012).
Active and inactive are the calls of the source. The rule behind the calls is not given here.

Tests used:
Plasmodium chabaudi = assay: Antimalarial activity against chloroquine-resistant Plasmodium chabaudi infected in mouse assessed as reversal of chloroquine-resistance at 10 mg/kg, po administered 4 days after post infection; assay type: functional, organism-based; parameters: dose 10 mg/kg
Summary of the method: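 Mice infected with CQ-resistant P. chabaudi. Test compounds were given perorally at 10 mg/kg, alongside CQ at 3 mg/kg given intraperitoneally. Resistance reversal was read at day 4 after infection. Groups were compared by one-way ANOVA followed by Dunnett's test.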

[1] = molecular target: T1, Glutathione reductase, putative (Plasmodium chabaudi) (UniProt A0A077YEX9); assay: Inhibition of Plasmodium chabaudi glutathione reductase assessed as residual reduced glutathione level after 30 mins in presence of glutathione S-transferase
Summary of the method: (§1)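 Compounds were incubated with GSH, with or without GST, at 37 °C for 30 min. The residual GSH ratio was obtained from the absorbance of the medium.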

[2] = molecular target: T1, Glutathione reductase, putative (Plasmodium chabaudi); assay: Inhibition of Plasmodium chabaudi glutathione reductase assessed as residual reduced glutathione level after 30 mins in absence of glutathione S-transferase; summary of the method: as §1

T1 sequence (A0A077YEX9 as listed by the source): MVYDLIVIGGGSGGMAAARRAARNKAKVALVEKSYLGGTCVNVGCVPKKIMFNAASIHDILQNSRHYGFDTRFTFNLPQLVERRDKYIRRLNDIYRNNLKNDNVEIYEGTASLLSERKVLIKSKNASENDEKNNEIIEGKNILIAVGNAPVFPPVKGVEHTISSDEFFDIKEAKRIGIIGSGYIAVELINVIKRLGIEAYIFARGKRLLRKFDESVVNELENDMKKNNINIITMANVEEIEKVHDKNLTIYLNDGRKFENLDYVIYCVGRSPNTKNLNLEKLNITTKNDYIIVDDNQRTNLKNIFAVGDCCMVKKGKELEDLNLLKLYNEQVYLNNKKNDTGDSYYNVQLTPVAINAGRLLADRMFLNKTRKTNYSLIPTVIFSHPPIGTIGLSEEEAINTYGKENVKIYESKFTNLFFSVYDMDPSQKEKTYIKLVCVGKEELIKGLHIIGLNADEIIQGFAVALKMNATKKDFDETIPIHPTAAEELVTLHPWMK

SMILES	Activity (Plasmodium chabaudi)	inhibition [1]	inhibition [2]
O=C1/C(=C/c2ccccc2)C[C@@]2(O)[C@H]3Cc4ccc(O)c5c4[C@@]2(CCN3CC2CC2)[C@H]1O5	Active		
O=C1/C(=C/c2ccc(F)cc2)C[C@@]2(O)[C@H]3Cc4ccc(O)c5c4[C@@]2(CCN3CC2CC2)[C@H]1O5	Active		
O=C1[C@@H](Cc2ccccc2)C[C@@]2(O)[C@H]3Cc4ccc(O)c5c4[C@@]2(CCN3CC2CC2)[C@H]1O5		inactive	inactive
COc1ccc(/C=C2\C[C@@]3(O)[C@H]4Cc5ccc(O)c6c5[C@@]3(CCN4CC3CC3)[C@@H](O6)C2=O)cc1	Active		
